{"data": "Assay results gathered from unrelated publications", "XDH": "Xanthine dehydrogenase/oxidase (XDH, Bos taurus, UniProt P80457)", "SIRT1": "NAD-dependent protein deacetylase sirtuin-1 (SIRT1, Homo sapiens, UniProt Q96EB6)", "SPHK2": "Sphingosine kinase 2 (SPHK2, Homo sapiens, UniProt Q9NRA0)", "STAT5B SH2": "Signal transducer and activator of transcription 5B, SH2 (STAT5B, Homo sapiens, UniProt P51692)", "SLC7A5": "Large neutral amino acids transporter small subunit 1 (SLC7A5, Homo sapiens, UniProt Q01650)", "Adra1b": "Alpha-1B adrenergic receptor (Adra1b, Rattus norvegicus, UniProt P15823)", "note": "Each line is one published result; the experiments were not run side by side."}
{"SMILES": "O=C(O)c1ccc(O)c(O)c1", "target": "XDH", "read-out": "enzyme activity", "action": "inhibitor", "technique": "absorbance", "tested at": "100 µg/mL", "inhibition [%]": 9.5}
{"SMILES": "CCCCCC1CC(=O)c2cc(Cl)cc(Br)c2O1 (centres unmarked)", "target": "SIRT1", "read-out": "enzyme activity", "action": "inhibitor", "technique": "fluorescence", "tested at": "200 µM", "inhibition [%]": 6.2}
{"SMILES": "N=C(N)N1CCC[C@H]1c1nc(-c2ccc(CCc3ccc(C(F)(F)F)cc3)c(C(F)(F)F)c2)no1", "target": "SPHK2", "read-out": "enzyme activity", "action": "inhibitor", "technique": "radiometric", "tested at": "0.3 µM", "inhibition [%]": 59}
{"SMILES": "O=C(O)Cc1ccccc1OP(=O)(O)O", "target": "STAT5B SH2", "read-out": "ligand displacement", "technique": "FP", "tested at": "100 µM", "inhibition [%]": 39}
{"SMILES": "O=C(CSc1nc2nccnc2c(=O)n1CCc1ccccc1)Nc1ccccc1", "target": "SPHK2", "read-out": "enzyme activity", "action": "inhibitor", "tested at": "10 µM", "inhibition [%]": "< 20"}
{"SMILES": "OCCc1ccc(O)c(O)c1", "target": "XDH", "read-out": "enzyme activity", "action": "inhibitor", "technique": "absorbance", "tested at": "200 µg/mL", "inhibition [%]": 12.5}
{"SMILES": "CCCCCCCCNC(=S)NCCCC[C@H](NS(C)(=O)=O)C(=O)N[C@H](C)C(=O)N[C@@H](CCCNC(=N)N)C(N)=O", "target": "SIRT1", "read-out": "enzyme activity", "action": "inhibitor", "tested at": "10 µM", "inhibition [%]": 71}
{"SMILES": "O=C(COc1ccc2cc(C(=O)Nc3ccccc3)ccc2c1)NCc1ccc(O)c(O)c1", "target": "STAT5B SH2", "read-out": "ligand displacement", "technique": "FP", "tested at": "100 µM", "inhibition [%]": -2}
{"SMILES": "O=C(O)c1ccc(O)cc1", "target": "XDH", "read-out": "enzyme activity", "action": "inhibitor", "technique": "absorbance", "tested at": "200 µg/mL", "inhibition [%]": 17.9}
{"SMILES": "CCCCCC1CC(=O)c2cccc(Br)c2O1 (centres unmarked)", "target": "SIRT1", "read-out": "enzyme activity", "action": "inhibitor", "technique": "fluorescence", "tested at": "200 µM", "inhibition [%]": 7.1}
{"SMILES": "CCCCCCCCCCCCNC(=S)NCCCC[C@H](NC(=O)OCc1ccccc1)C(=O)N[C@@H](Cc1c[nH]c2ccccc12)C(=O)N[C@@H](CCCCN)C(N)=O", "target": "SIRT1", "read-out": "enzyme activity", "action": "inhibitor", "tested at": "10 µM", "inhibition [%]": 71}
{"SMILES": "[H]/N=C(\\N)N1CCC[C@H]1c1nc(-c2ccc(OCC=Cc3ccccc3C(F)(F)F)c(C(F)(F)F)c2)no1", "target": "SPHK2", "read-out": "enzyme activity", "action": "inhibitor", "technique": "radiometric", "tested at": "0.3 µM", "inhibition [%]": 0}
{"SMILES": "O=C1C=C(c2ccc(O)c(O)c2)CO1", "target": "XDH", "read-out": "enzyme activity", "action": "inhibitor", "technique": "absorbance", "tested at": "200 µg/mL", "inhibition [%]": 50}
{"SMILES": "N[C@@H](Cc1ccc(OC(=O)c2ccccc2)cc1)C(=O)O", "target": "SLC7A5", "read-out": "transporter uptake", "action": "inhibitor", "technique": "radiometric", "tested at": "200 µM", "inhibition [%]": 49}
{"SMILES": "CCOCCOCCOCCNC(=S)NCCCC[C@H](NS(C)(=O)=O)C(=O)N[C@H](C)C(=O)N[C@@H](CCCNC(=N)N)C(N)=O", "target": "SIRT1", "read-out": "enzyme activity", "action": "inhibitor", "tested at": "100 µM", "inhibition [%]": 16}
{"SMILES": "O=C(c1ccc(F)cc1)N(Cc1ccccc1)C1CCCCC1", "target": "Adra1b", "read-out": "cell-free assay", "tested at": "10 µM", "inhibition [%]": 4}
{"SMILES": "NC(CCOC(=O)c1ccccc1)C(=O)O (centres unmarked)", "target": "SLC7A5", "read-out": "transporter uptake", "action": "inhibitor", "technique": "radiometric", "tested at": "200 µM", "inhibition [%]": 11}
{"SMILES": "CCCCCC1CC(=O)c2cc(Br)cc(Br)c2O1 (centres unmarked)", "target": "SIRT1", "read-out": "enzyme activity", "action": "inhibitor", "technique": "fluorescence", "tested at": "200 µM", "inhibition [%]": 0.6}
{"SMILES": "[H]/N=C(\\N)N1CCC[C@H]1c1nc(-c2ccc(OCC=Cc3ccc(F)cc3)c(C(F)(F)F)c2)no1", "target": "SPHK2", "read-out": "enzyme activity", "action": "inhibitor", "technique": "radiometric", "tested at": "0.3 µM", "inhibition [%]": 57}
{"SMILES": "CCCCCCCCCCCCNC(=O)NCCCC[C@H](NS(C)(=O)=O)C(=O)N[C@H](C)C(=O)N[C@@H](CCCNC(=N)N)C(N)=O", "target": "SIRT1", "read-out": "enzyme activity", "action": "inhibitor", "tested at": "10 µM", "inhibition [%]": 38}
{"SMILES": "CCCCCC=CCOc1ccc(-c2noc([C@@H]3CCCN3C(=N)N)n2)cc1C(F)(F)F (mixture of isomers)", "target": "SPHK2", "read-out": "enzyme activity", "action": "inhibitor", "technique": "radiometric", "tested at": "0.3 µM", "inhibition [%]": 40}
{"SMILES": "CCCCCCCCCCCCNC(=S)NCCCC[C@H](NC(=O)OCc1ccccc1)C(=O)N[C@@H](Cc1c[nH]c2ccccc12)C(=O)N[C@@H](CCC(=O)O)C(N)=O", "target": "SIRT1", "read-out": "enzyme activity", "action": "inhibitor", "tested at": "1 µM", "inhibition [%]": 28}
{"SMILES": "NC(COC(=O)c1ccccc1)C(=O)O (centres unmarked)", "target": "SLC7A5", "read-out": "transporter uptake", "action": "inhibitor", "technique": "radiometric", "tested at": "200 µM", "inhibition [%]": 16}
{"SMILES": "Cn1c(CNC(=S)NCCCC[C@H](NS(=O)(=O)c2cccc(F)c2)C(=O)N[C@@H](Cc2c[nH]c3ccccc23)C(=O)NC2CCC2)n[nH]c1=S", "target": "SIRT1", "read-out": "enzyme activity", "action": "inhibitor", "tested at": "30 µM", "inhibition [%]": 89}
{"SMILES": "CCCCCCCCCCCCNC(=S)NCCCC[C@H](NC(=O)OCc1ccccc1)C(=O)N[C@@H](C)C(=O)N[C@@H](CCCNC(=N)N)C(N)=O", "target": "SIRT1", "read-out": "enzyme activity", "action": "inhibitor", "tested at": "1 µM", "inhibition [%]": 61}
{"SMILES": "CCCCNC(=S)NCCCC[C@H](NS(=O)(=O)c1cccc(F)c1)C(=O)N[C@@H](Cc1c[nH]c2ccccc12)C(=O)NC1CCC1", "target": "SIRT1", "read-out": "enzyme activity", "action": "inhibitor", "tested at": "1 µM", "inhibition [%]": "> 95"}
{"SMILES": "COc1ccc(CCc2ccc(-c3noc([C@@H]4CCCN4C(=N)N)n3)cc2C(F)(F)F)cc1", "target": "SPHK2", "read-out": "enzyme activity", "action": "inhibitor", "technique": "radiometric", "tested at": "0.3 µM", "inhibition [%]": 45}
{"SMILES": "OCCc1ccc(O)cc1", "target": "XDH", "read-out": "enzyme activity", "action": "inhibitor", "technique": "absorbance", "tested at": "200 µg/mL", "inhibition [%]": 21.2}
{"SMILES": "CC(C)(C)c1ccc(CCc2ccc(-c3noc([C@@H]4CCCN4C(=N)N)n3)cc2C(F)(F)F)cc1", "target": "SPHK2", "read-out": "enzyme activity", "action": "inhibitor", "technique": "radiometric", "tested at": "0.3 µM", "inhibition [%]": 71}
{"SMILES": "O=C(CO)c1ccc(O)c(O)c1", "target": "XDH", "read-out": "enzyme activity", "action": "inhibitor", "technique": "absorbance", "tested at": "100 µg/mL", "inhibition [%]": 20}
{"SMILES": "CCCCCC1CC(=O)c2cc(C)cc(C)c2O1 (centres unmarked)", "target": "SIRT1", "read-out": "enzyme activity", "action": "inhibitor", "technique": "fluorescence", "tested at": "200 µM", "inhibition [%]": 3.2}
{"SMILES": "NC(CNC(=O)c1ccccc1)C(=O)O (centres unmarked)", "target": "SLC7A5", "read-out": "transporter uptake", "action": "inhibitor", "technique": "radiometric", "tested at": "200 µM", "inhibition [%]": 4.6}
{"SMILES": "CCCCCCCCCCCCCC(=O)NNCCC[C@H](NC(=O)OCc1ccccc1)C(=O)N[C@@H](Cc1c[nH]c2ccccc12)C(=O)NC(C)C", "target": "SIRT1", "read-out": "enzyme activity", "action": "inhibitor", "tested at": "100 µM", "inhibition [%]": 10}
{"SMILES": "CC(C)CCn1c(SCC(=O)Nc2ccccc2C(F)(F)F)nc2nccnc2c1=O", "target": "SPHK2", "read-out": "enzyme activity", "action": "inhibitor", "tested at": "10 µM", "inhibition [%]": "< 20"}
{"SMILES": "Cc1ccc(S(=O)(=O)n2cc(CCC3CC(=O)c4cc(Cl)cc(Br)c4O3)c3ccccc32)cc1 (centres unmarked)", "target": "SIRT1", "read-out": "enzyme activity", "action": "inhibitor", "technique": "fluorescence", "tested at": "200 µM", "inhibition [%]": 23}
{"SMILES": "O=C(Nc1ccc(S(=O)(=O)N2CCC(Cl)CC2)cc1)c1ccc([N+](=O)[O-])o1", "target": "Adra1b", "read-out": "ligand displacement", "technique": "radioligand", "tested at": "10 µM", "inhibition [%]": 13}
{"SMILES": "O=Cc1ccc(O)cc1", "target": "XDH", "read-out": "enzyme activity", "action": "inhibitor", "technique": "absorbance", "tested at": "200 µg/mL", "inhibition [%]": 6.5}
{"SMILES": "N[C@@H](Cc1cccc(OC(=O)c2ccccc2)c1)C(=O)O", "target": "SLC7A5", "read-out": "transporter uptake", "action": "inhibitor", "technique": "radiometric", "tested at": "200 µM", "inhibition [%]": 100}
{"SMILES": "CCCCCC1CC(=O)c2cc(Cl)ccc2O1 (centres unmarked)", "target": "SIRT1", "read-out": "enzyme activity", "action": "inhibitor", "technique": "fluorescence", "tested at": "200 µM", "inhibition [%]": 2.7}
{"SMILES": "O=C(NC1CCC1)[C@H](Cc1c[nH]c2ccccc12)NC(=O)[C@H](CCCCNC(=S)NCCn1nn[nH]c1=O)NS(=O)(=O)c1cccc(F)c1", "target": "SIRT1", "read-out": "enzyme activity", "action": "inhibitor", "tested at": "10 µM", "inhibition [%]": 17}
{"SMILES": "CCCC=CCOc1ccc(-c2noc([C@@H]3CCCN3C(=N)N)n2)cc1C(F)(F)F", "target": "SPHK2", "read-out": "enzyme activity", "action": "inhibitor", "technique": "radiometric", "tested at": "0.3 µM", "inhibition [%]": 28}
{"SMILES": "COc1cc(-c2cc(-c3ccc(N4CCNCC4)cc3)cnc2N)cc(OC)c1OC", "target": "Platelet-derived growth factor receptor alpha (PDGFRA, Homo sapiens, UniProt P16234, D842V)", "read-out": "enzyme activity", "action": "inhibitor", "tested at": "1 µM", "inhibition [%]": 90}
{"SMILES": "[H]/N=C(\\N)N1CCC[C@H]1c1nc(-c2ccc(OCC=Cc3ccc(C(F)(F)F)cc3)c(C(F)(F)F)c2)no1", "target": "SPHK2", "read-out": "enzyme activity", "action": "inhibitor", "technique": "radiometric", "tested at": "0.3 µM", "inhibition [%]": 75}
{"SMILES": "O=c1cc(-c2ccccc2)oc2c(Br)cc(Cl)cc12", "target": "SIRT1", "read-out": "enzyme activity", "action": "inhibitor", "technique": "fluorescence", "tested at": "200 µM", "inhibition [%]": 3.1}
{"SMILES": "CCCC(=S)NCCCC[C@H](NS(C)(=O)=O)C(=O)N[C@H](C)C(=O)N[C@@H](CCCNC(=N)N)C(N)=O", "target": "SIRT1", "read-out": "enzyme activity", "action": "inhibitor", "tested at": "10 µM", "inhibition [%]": 14}
{"SMILES": "CCCCCC1CC(=O)c2cc(F)cc(F)c2O1 (centres unmarked)", "target": "SIRT1", "read-out": "enzyme activity", "action": "inhibitor", "technique": "fluorescence", "tested at": "200 µM", "inhibition [%]": 0.4}
{"SMILES": "O=Cc1c[nH]c2ccccc12", "target": "XDH", "read-out": "enzyme activity", "action": "inhibitor", "technique": "absorbance", "tested at": "100 µg/mL", "inhibition [%]": 8.1}
